# Test system: Plasmodium vinckei petteri
# Experiment: Antimalarial activity against Plasmodium vinckei petteri infected in CD mice (Mus musculus) assessed as inhibition of parasitaemia dosed daily for 4 days measured on day 5
# Assay type: functional
# Details: not given
# Outline: (§1)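 Four-day suppressive test: female CD mice (mean body weight 20 2 g) infected with 10⁶ P. vinckei petteri-infected red blood cells in RPMI on day 0. Groups of five treated intraperitoneally days 0–3 at 1, 10 or 20 mg/kg/day. Controls received RPMI alone or chloroquine (1 and 10 mg/kg). Giemsa-stained tail-blood smears, at least 5000 erythrocytes counted. Inhibition % = (control − treated parasitaemia)/control × 100.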
row,SMILES,ED50
1,CCc1ccc(/C=C2\Nc3cc(OC)cc(OC)c3C2=O)cc1,> 20 mg/kg
2,CCN(CC)CCCC(C)Nc1ccnc2cc(Cl)ccc12 (stereo not drawn) [CHLOROQUINE],5000 µg/mL

# Test system: Mus musculus
# Experiment: Toxicity against CD mouse at 20 mg/kg, ip qd for 4 days
# Assay type: organism-based
# Parameters: dose 20 mg/kg, route intraperitoneal
# Details: in vivo, 96 h
row,SMILES,Activity
1,CCc1ccc(/C=C2\Nc3cc(OC)cc(OC)c3C2=O)cc1,Non-toxic

# Test system: Plasmodium vinckei petteri
# Experiment: Antimalarial activity against Plasmodium vinckei petteri infected in CD mice (Mus musculus) assessed as inhibition of parasitaemia at 20 mg/kg, intraperitoneal daily for 4 days measured on day 5
# Assay type: functional
# Details: ip
# Outline: as §1
row,SMILES,inhibition in vivo at 20 mg/kg [%]
1,CCc1ccc(/C=C2\Nc3cc(OC)cc(OC)c3C2=O)cc1,0

# Test system: Plasmodium vinckei petteri
# Experiment: Antimalarial activity against Plasmodium vinckei petteri infected in CD mice (Mus musculus) assessed as inhibition of parasitaemia at 1 mg/kg, intraperitoneal daily for 4 days measured on day 5
# Assay type: functional
# Details: ip
# Outline: as §1
row,SMILES,inhibition in vivo at 1 mg/kg [%]
1,CCc1ccc(/C=C2\Nc3cc(OC)cc(OC)c3C2=O)cc1,3
2,CCN(CC)CCCC(C)Nc1ccnc2cc(Cl)ccc12 (stereo not drawn) [CHLOROQUINE],0

# Test system: Plasmodium vinckei petteri
# Experiment: Antimalarial activity against Plasmodium vinckei petteri infected in CD mice (Mus musculus) assessed as inhibition of parasitaemia at 10 mg/kg, intraperitoneal daily for 4 days measured on day 5
# Assay type: functional
# Details: ip
# Outline: as §1
row,SMILES,inhibition in vivo at 10 mg/kg [%]
1,CCc1ccc(/C=C2\Nc3cc(OC)cc(OC)c3C2=O)cc1,17
2,CCN(CC)CCCC(C)Nc1ccnc2cc(Cl)ccc12 (stereo not drawn) [CHLOROQUINE],100

# Test system: Plasmodium falciparum
# Experiment: Antiplasmodial activity against Plasmodium falciparum FcB1/columbia infected in human erythrocytes
# Assay type: functional, organism-based
# Details: not given
# Outline: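 Blood stages cultured in human erythrocytes in RPMI 1640 with 5% human serum (Trager–Jensen, modified). Cultures were synchronized every 48 h by 5% D-sorbitol lysis. IC50 is the concentration giving 50% inhibition of parasite growth, with chloroquine as the control drug.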
row,SMILES,IC50 [µM]
1,COc1cc(OC)c2c(c1)O/C(=C\c1ccc(F)cc1)C2=O,86.7
2,Cc1ccc(/C=C2\Oc3cc(O)cc(O)c3C2=O)cc1,63.4
3,CCc1ccccc1/C=C1\Oc2cc(OC)cc(OC)c2C1=O,21
4,COc1cc(OC)c2c(c1)O/C(=C\c1ccc(C(C)(C)C)cc1)C2=O,13.3
5,CCCCc1ccc(/C=C2\Oc3cc(OC)cc(OC)c3C2=O)cc1,11.8
6,COc1cc(OC)c2c(c1)O/C(=C\c1ccc(Br)cc1)C2=O,49.8
7,COc1cc(OC)c2c(c1)O/C(=C\c1ccc(-c3ccccc3)cc1)C2=O,234
8,COc1cc(OC)c2c(c1)O/C(=C\c1ccc(-c3ccncc3)cc1)C2=O,85
9,COc1cc2c(c(OC)c1)C(=O)/C(=C/c1ccc(Br)cc1)N2,49.8
10,COc1cc2c(c(OC)c1)C(=O)/C(=C/c1ccccc1Cl)N2,9.9
11,CCc1ccccc1/C=C1\Nc2cc(OC)cc(OC)c2C1=O,12.8
12,COc1cc2c(c(OC)c1)C(=O)/C(=C/c1c(C)cccc1C)N2,9.1
13,C#Cc1ccc(/C=C2\Nc3cc(OC)cc(OC)c3C2=O)cc1,13.4
14,COc1cc2c(c(OC)c1)C(=O)/C(=C/c1ccc(N3CCOCC3)cc1)N2,8.9
15,CCc1ccc(/C=C2\Oc3cc(O)ccc3C2=O)cc1,28
16,COc1cc2c(c(OC)c1)C(=O)/C(=C/c1ccc(Cl)cc1)N2,17
17,COc1cc2c(c(OC)c1)C(=O)/C(=C/c1c(F)cccc1Cl)N2,9
18,COc1cc(OC)c2c(c1)O/C(=C\c1ccccc1)C2=O,60.3
19,CCc1ccccc1/C=C1\Oc2cc(O)cc(O)c2C1=O,114
20,O=C1/C(=C/c2ccccc2)Oc2cc(O)cc(O)c21,94.5
21,O=C1/C(=C/c2ccc(O)cc2)Oc2cc(O)ccc21,130
22,"COc1ccc(/C=C2\Oc3cc(OC)cc(OC)c3C2=O)cc1 [4,4',6-TRIMETHOXY-AURONE]",11

# Other lines, results leading:
row,IC50 [µM],SMILES
1,8.9,COc1cc2c(c(OC)c1)C(=O)/C(=C/c1c(C)c(C)cc(C)c1C)N2
2,8.4,COc1cc2c(c(OC)c1)C(=O)/C(=C/c1cc(Cl)ccc1Cl)N2
3,7.2,COc1cc2c(c(OC)c1)C(=O)/C(=C/c1ccc(C(C)(C)C)cc1)N2
4,6.7,COc1cc2c(c(OC)c1)C(=O)/C(=C/c1ccc(SC)cc1)N2
5,5.6,COc1cc2c(c(OC)c1)C(=O)/C(=C/c1cc(C)c(C)cc1C)N2
6,5,COc1ccc(/C=C2\Nc3cc(OC)cc(OC)c3C2=O)c(OC)c1
7,4.4,COc1cc2c(c(OC)c1)C(=O)/C(=C/c1ccc(C(C)C)cc1)N2
8,4.1,CCCCc1ccc(/C=C2\Nc3cc(OC)cc(OC)c3C2=O)cc1
9,3.7,COc1cc2c(c(OC)c1)C(=O)/C(=C/c1ccc(N(C)C)cc1)N2
10,3.6,COc1cc2c(c(OC)c1)C(=O)/C(=C/c1ccc(C)cc1C)N2
11,1.9,COc1cc(OC)c(/C=C2\Nc3cc(OC)cc(OC)c3C2=O)c(OC)c1
12,1.9,COc1cc2c(c(OC)c1)C(=O)/C(=C/c1cc(OC)c(OC)c(OC)c1)N2
13,1,CCc1ccc(/C=C2\Nc3cc(OC)cc(OC)c3C2=O)cc1
